Experimental data gathered from unrelated publications.
Protocols differ between the studies behind these lines.
Toll-like receptor 1/2: Toll-like receptor 1/2 (Homo sapiens, UniProt O60603+Q15399)
Chymotrypsinogen A: Chymotrypsinogen A (Bos taurus, UniProt P00766)
lecA: PA-I galactophilic lectin (lecA, Pseudomonas aeruginosa, UniProt Q05097)

SMILES | target | observed | mode | technique | endpoint | result
Cc1cnc(-c2ccc(-c3ccc(NC(=O)Nc4c(F)cc(F)cc4F)cc3F)c3c2C(=O)NC3)[nH]1 | Tyrosine-protein kinase Fer (FER, Homo sapiens, UniProt P16591) | binding |  | competition with immobilised ligand | Kd | 14 nM
CNc1ccc([N+](=O)[O-])cc1-n1cnc(-c2ccc(C(C)(C)C)cc2)c1 | Toll-like receptor 1/2 | reporter gene | agonist |  | EC50 | 150 nM
CCCC[C@H](NC(=O)[C@H](CCC(N)=O)NC(=O)[C@H](CO)NC(=O)[C@H](Cc1ccccc1)NC(=O)CCCCCNC(=O)c1ccc(I)cc1)C(=O)N[C@@H](CCCBr)B(O)O | Chymotrypsinogen A | enzyme activity | inhibitor | fluorescence | Ki | 653 nM
CNc1ccc(C#N)cc1-n1cnc(-c2ccc([N+](=O)[O-])cc2)c1 | Toll-like receptor 1/2 | reporter gene | agonist |  | EC50 | 11000 nM
O=C(CCn1cc(CN2CCN(c3cc4c(cc3F)c(=O)c(C(=O)O)cn4C3CC3)CC2)nn1)Nc1ccc(S[C@@H]2O[C@H](CO)[C@H](O)[C@H](O)[C@H]2O)cc1 | lecA | ligand displacement |  | FP | Ki | 4290 nM
CCOCc1nc(O)c(-c2nnc(Cc3ccc(Cl)cn3)o2)c(O)c1-c1c(OC)cccc1OC | Apelin receptor (Aplnr, Mus musculus, UniProt Q9WV08) | cAMP | agonist |  | EC50 | 0.03 nM
CNc1ccc([N+](=O)[O-])cc1-n1cnc(-c2ccc(C#N)cc2)c1 | Toll-like receptor 1/2 | reporter gene | agonist |  | EC50 | 210 nM
O=C(CCn1cc(CCN2CCN(c3cc4c(cc3F)c(=O)c(C(=O)O)cn4C3CC3)CC2)nn1)Nc1ccc(S[C@@H]2O[C@H](CO)[C@H](O)[C@H](O)[C@H]2O)cc1 | lecA | ligand displacement |  | FP | Ki | 3190 nM
CCCC[C@H](NC(=O)[C@H](CCC(N)=O)NC(=O)[C@H](CO)NC(=O)CCCCCN)C(=O)N[C@@H](CCCBr)B(O)O | Chymotrypsinogen A | enzyme activity | inhibitor | fluorescence | Ki | 251 nM
CNc1ccc([N+](=O)[O-])cc1-n1cnc(-c2cc(F)c(F)cc2F)c1 | Toll-like receptor 1/2 | reporter gene | agonist |  | EC50 | > 100000 nM
CCCC[C@H](NC(=O)[C@H](CCC(N)=O)NC(=O)[C@H](CO)NC(=O)C[C@@H](Cc1ccc2ccccc2c1)NC(=O)CCCCCN)C(=O)N[C@@H](CCCBr)B(O)O | Chymotrypsinogen A | enzyme activity | inhibitor | fluorescence | Ki | 506 nM
CNc1nc(I)nc2c1ncn2[C@H]1C[C@H](OP(=O)(O)O)[C@]2(COP(=O)(O)O)C[C@H]12 | P2Y purinoceptor 1 (Rattus norvegicus, UniProt P49651) | calcium signal | antagonist |  | Kb | 5.4 nM
CCn1c(-c2nc3ccc(C(=O)N4CCCC(N)C4)cc3n2C)cc2ccccc21 (centres unmarked) | Muscarinic acetylcholine receptor M2 (CHRM2, Homo sapiens, UniProt P08172) | calcium signal | agonist |  | EC50 | > 15800 nM
CC[C@H](C)[C@H](NC(=O)[C@H](Cc1ccccc1)NC(=O)[C@H](CCC(=O)O)NC(=O)[C@H](CCCCN)NC(=O)[C@H](C)NC(=O)[C@H](C)NC(=O)[C@H](CCC(N)=O)NC(=O)CNC(=O)[C@H](CCC(=O)O)NC(=O)[C@H](CC(C)C)NC(=O)[C@H](Cc1ccc(O)cc1)NC(=O)[C@H](CO)NC(=O)[C@H](CO)NC(=O)[C@@H](NC(=O)[C@H](CC(=O)O)NC(=O)[C@H](CO)NC(=O)[C@@H](NC(=O)[C@H](Cc1ccccc1)NC(=O)[C@@H](NC(=O)CNC(=O)[C@H](CCC(=O)O)NC(=O)[C@H](C)NC(=O)[C@@H](N)Cc1c[nH]cn1)[C@@H](C)O)[C@@H](C)O)C(C)C)C(=O)N[C@@H](C)C(=O)N[C@@H](Cc1c[nH]c2ccccc12)C(=O)N[C@@H](CC(C)C)C(=O)N[C@H](C(=O)N[C@@H](CCCCN)C(=O)NCC(=O)N[C@@H](CCCN=C(N)N)C(=O)NCC(=O)O)C(C)C | Gastric inhibitory polypeptide receptor (Mus musculus, UniProt Q0P543) | reporter gene | agonist | luciferase | EC50 | > 1000 nM
